From ChEMBL document CHEMBL1132645, “Novel arylpyrazino[2,3-c][1,2,6]thiadiazine 2,2-dioxides as inhibitors of platelet aggregation. 1. Synthesis and pharmacological evaluation” (1999)

Legend:
Assay type in all cases: functional
[1] = organism: Oryctolagus cuniculus; assay: Compound was screened for its platelet aggregation induced by arachidonic acid in vitro in rabbit
How it was run: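 Rabbit citrated PRP, 5 × 10⁵ platelets/μL, compound preincubated in DMSO 10 min at 37 °C, then arachidonic acid 1 mM. Born aggregometry at 5 min, triplicate for each concentration. Value is EC100, the lowest concentration giving complete inhibition, read from concentration–response data.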

[2] = organism: Oryctolagus cuniculus; assay: Compound was screened for its platelet aggregation induced by adenosine diphosphate in vitro in rabbit; parameters: concentration or dose not given beside the values
How it was run: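 Rabbit citrated PRP (male New Zealand white, 2.5–3.5 kg, cardiac puncture), adjusted to 5 × 10⁵ platelets/μL with PPP. Compound in DMSO preincubated 10 min at 37 °C, then ADP 1–2 μM added. Born aggregometry read at 5 min. Single fixed concentration; result is percent inhibition of maximal amplitude against paired vehicle controls.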

[3] = test system: Rattus norvegicus; assay: In vivo inhibitory activity after 30 min of 100 mg/kg oral administration induced by I-BOP in rats; settings: 0.5 h
How it was run: (§1)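 Male Wistar rats, 200–250 g, fasted overnight, were dosed by oral gavage with compound suspended in 0.25% carboxymethylcellulose in 10% Tween 80 (10 mL/kg). Blood was drawn by cardiac puncture under ether at 30 or 120 min and anticoagulated with heparin 1 U/mL final. PRP was diluted to (4–5) × 10⁵ cells/μL. Agonists: AA 0.4 mM, collagen 1–2 μg/mL, I-BOP 225–250 nM. Percent inhibition read at 5 min; 3–5 determinations, mean ± SEM.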

[4] = test system: Rattus norvegicus; assay: In vivo inhibitory activity after 30 min of 100 mg/kg oral administration induced by arachidonic acid in rats; settings: 0.5 h; how it was run: as §1
[5] = test system: Rattus norvegicus; assay: In vivo inhibitory activity after 120 min of 100 mg/kg oral administration induced by I-BOP in rats; settings: 2 h; how it was run: as §1
[6] = test system: Rattus norvegicus; assay: In vivo inhibitory activity after 120 min of 100 mg/kg oral administration induced by arachidonic acid in rats; settings: 2 h; how it was run: as §1
[7] = test system: Rattus norvegicus; assay: In vivo inhibitory activity after 120 min of 100 mg/kg oral administration induced by collagen in rats; settings: 2 h; how it was run: as §1
[8] = test system: Rattus norvegicus; assay: In vivo inhibitory activity after 30 min of 100 mg/kg oral administration induced by collagen in rats; settings: 0.5 h; how it was run: as §1
[9] = test system: Rattus norvegicus; assay: In vivo inhibitory activity after 120 min of 25 mg/kg oral administration induced by collagen in rats; settings: 2 h
[10] = test system: Rattus norvegicus; assay: In vivo inhibitory activity after 120 min of 25 mg/kg oral administration induced by I-BOP in rats; settings: 2 h
[11] = test system: Rattus norvegicus; assay: In vivo inhibitory activity after 120 min of 25 mg/kg oral administration induced by arachidonic acid in rats; settings: 2 h
[12] = organism: Homo sapiens; assay: Compound was screened for its platelet aggregation induced by collagen in vitro in human platelets at conc 1 mM
How it was run: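 Human citrated PRP (blood from consenting volunteers, 3.8% trisodium citrate 9:1; PRP 250g 10 min, PPP 2000g 20 min, room temperature), adjusted to 3 × 10⁵ platelets/μL with PPP. Compounds in DMSO preincubated 10 min at 37 °C. Agonists: AA 1 mM, collagen 1–2 μg/mL, U46619 1.4 μM, I-BOP 225–250 nM. Born turbidimetric aggregometry read 5 min after agonist; inhibition of maximal amplitude versus paired vehicle; 3–4 determinations, mean ± SEM.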

Work on `NC(=O)CN1c2nc(-c3ccccc3)c(-c3ccccc3)nc2C(N)=NS1(=O)=O` yielded an EC100 [1] of 0.003 mg/mL and an Inhibitory response [2] of 47%.
Molecule `CN1c2nc(-c3ccccn3)c(-c3ccccn3)nc2C(N)=NS1(=O)=O` has an EC100 [1] of 0.003 mg/mL and an Inhibitory response [2] of 43%.
`CN1c2ncc(-c3ccccc3)nc2C(N)=NS1(=O)=O` gave an EC100 [1] of 0.0003 mg/mL and an Inhibitory response [2] of 43%.
For `CN1c2nc(-c3ccco3)c(-c3ccco3)nc2C(N)=NS1(=O)=O`, the EC100 [1] was 0.001 mg/mL and the Inhibitory response [2] was 63%.
In the case of `CCN1c2nc(C)c(-c3ccccc3)nc2C(N)=NS1(=O)=O`, the inhibition in vivo at 100 mg/kg [3] is reported as 59.6%, the inhibition in vivo at 100 mg/kg [4] is reported as 20% and the inhibition in vivo at 100 mg/kg [5] is reported as 50.3%. It also gave an inhibition in vivo at 100 mg/kg [6] of 48.8%, an inhibition in vivo at 100 mg/kg [7] of 47.2% and an inhibition in vivo at 100 mg/kg [8] of 93.5%. The EC100 [1] was 0.001 mg/mL and the Inhibitory response [2] was 47%.
`O=C(O)CCn1c2c(c3ccccc31)CC(NS(=O)(=O)c1ccc(F)cc1)CC2` (stereo not given) was tested, and the inhibition in vivo at 25 mg/kg [9] was 95.3%, the inhibition in vivo at 25 mg/kg [10] was 72.5% and the inhibition in vivo at 25 mg/kg [11] was 74.2%.
`CCOC(=O)CN1c2nc(-c3ccccc3)c(-c3ccccc3)nc2C(N)=NS1(=O)=O` was tested, and the EC100 [1] was 0.0001 mg/mL and the Inhibitory response [2] was 30%.
In the case of `CCN1c2nc(-c3ccccc3)c(Cl)nc2C(N)=NS1(=O)=O`, the EC100 [1] is reported as 0.01 mg/mL and the Inhibitory response [2] is reported as 23%.
`CC(C)(C)OC(=O)CN1c2nc(-c3ccccc3)c(-c3ccccc3)nc2C(N)=NS1(=O)=O` showed an EC100 [1] of 0.001 mg/mL and an Inhibitory response [2] of 32%.
`CCN1c2nc(-c3ccccc3)c(-c3ccccc3)nc2C(N)=NS1(=O)=O` was tested, and the inhibition in vivo at 100 mg/kg [3] was 100%, the inhibition in vivo at 100 mg/kg [4] was 6.5% and the inhibition in vivo at 100 mg/kg [5] was 30%. For the same molecule, the inhibition in vivo at 100 mg/kg [6] was 1%, the inhibition in vivo at 100 mg/kg [7] was 26.3% and the inhibition in vivo at 100 mg/kg [8] was 82.6%. For the same molecule, the EC100 [1] was 0.0003 mg/mL and the Inhibitory response [2] was 46%.
For `NC1=NS(=O)(=O)N(Cc2ccccc2)c2nc(-c3ccccc3)c(-c3ccccc3)nc21`, the EC100 [1] was 0.003 mg/mL and the Inhibitory response [2] was 30%.
`CCOC(=O)CN1c2nc(-c3ccccc3)c(Br)nc2C(N)=NS1(=O)=O` showed an EC100 [1] of 0.01 mg/mL and an Inhibitory response [2] of 36%.
For `CCN1c2nc(-c3cccs3)c(-c3cccs3)nc2C(N)=NS1(=O)=O`, the EC100 [1] was 0.003 mg/mL and the Inhibitory response [2] was 43%.
With `CCN1c2nc(-c3ccccc3)c(C)nc2C(N)=NS1(=O)=O` the EC100 [1] was 0.001 mg/mL and the Inhibitory response [2] was 59%.
`Nc1ncnc2c1ncn2[C@@H]1O[C@H](CO)[C@@H](O)[C@H]1O` [ADENOSINE] was tested, and the Inhibitory response [2] was 64%.
Work on `CC(=O)Oc1ccccc1C(=O)O` [ASPIRIN] yielded an inhibition in vivo at 100 mg/kg [5] of 0.9%, an inhibition at 1000 µM [12] of 94% and an inhibition in vivo at 100 mg/kg [6] of 93.8%. The inhibition in vivo at 100 mg/kg [7] was 84.6% and the EC100 [1] was 0.0025 mg/mL.
`Clc1ccccc1CN1CCc2sccc2C1` [TICLOPIDINE] gave an inhibition in vivo at 100 mg/kg [5] of 57.1%, an inhibition in vivo at 100 mg/kg [6] of 0.9% and an inhibition in vivo at 100 mg/kg [7] of 98.7%.
